pKi: −log10 of the molar value.
Assays:
[1] = molecular target: T1, Fatty-acid amide hydrolase 1 (Rattus norvegicus) (UniProt P97612); assay: Activity of partially purified Sprague-Dawley rat FAAH assessed as substrate hydrolysis
T1 sequence (whole entry): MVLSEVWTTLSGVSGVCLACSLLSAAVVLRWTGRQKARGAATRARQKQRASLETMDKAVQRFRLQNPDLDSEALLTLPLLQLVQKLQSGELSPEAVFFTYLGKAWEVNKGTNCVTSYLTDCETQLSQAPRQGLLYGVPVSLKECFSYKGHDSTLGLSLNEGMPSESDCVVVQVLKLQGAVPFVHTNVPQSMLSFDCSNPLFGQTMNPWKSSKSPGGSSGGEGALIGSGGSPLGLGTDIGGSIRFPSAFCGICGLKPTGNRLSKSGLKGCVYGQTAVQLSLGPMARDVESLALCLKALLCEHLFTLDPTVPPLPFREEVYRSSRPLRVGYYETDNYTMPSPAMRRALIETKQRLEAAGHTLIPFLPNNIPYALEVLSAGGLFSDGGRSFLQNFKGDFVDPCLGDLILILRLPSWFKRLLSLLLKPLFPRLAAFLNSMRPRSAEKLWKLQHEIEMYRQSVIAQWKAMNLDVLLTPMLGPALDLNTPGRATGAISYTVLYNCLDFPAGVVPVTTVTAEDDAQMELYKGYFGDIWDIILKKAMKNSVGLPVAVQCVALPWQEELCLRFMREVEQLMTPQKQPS

[2] = molecular target: T2, Monoglyceride lipase (Rattus norvegicus) (UniProt Q8R431); assay: Activity of partially purified Sprague-Dawley rat MGL assessed as substrate hydrolysis
T2 sequence (whole entry): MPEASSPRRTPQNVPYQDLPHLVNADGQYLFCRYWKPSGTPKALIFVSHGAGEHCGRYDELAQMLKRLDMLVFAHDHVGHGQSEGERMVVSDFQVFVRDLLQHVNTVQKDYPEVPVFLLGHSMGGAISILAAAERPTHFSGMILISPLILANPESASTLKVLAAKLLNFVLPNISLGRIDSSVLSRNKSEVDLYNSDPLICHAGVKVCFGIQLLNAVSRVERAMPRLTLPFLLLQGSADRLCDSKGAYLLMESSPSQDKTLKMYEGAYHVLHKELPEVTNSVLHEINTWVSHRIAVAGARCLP

[3] = molecular target: Cannabinoid receptor 2 (Mus musculus, UniProt P47936); assay: Displacement of [3H]CP-55940 from mouse spleen CB2 receptor; assay type: tissue-based
Sequence of Cannabinoid receptor 2 (P47936 whole entry): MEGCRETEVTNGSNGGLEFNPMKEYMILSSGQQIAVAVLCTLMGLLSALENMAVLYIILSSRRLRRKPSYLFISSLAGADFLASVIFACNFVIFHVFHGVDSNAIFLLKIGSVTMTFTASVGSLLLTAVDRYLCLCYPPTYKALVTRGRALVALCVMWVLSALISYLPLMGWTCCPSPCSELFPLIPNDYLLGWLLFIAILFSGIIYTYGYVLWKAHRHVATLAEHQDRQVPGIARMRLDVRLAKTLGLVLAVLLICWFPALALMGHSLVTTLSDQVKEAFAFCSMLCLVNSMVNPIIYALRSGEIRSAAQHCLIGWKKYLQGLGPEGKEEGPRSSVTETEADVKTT
How it was run: (§1)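 Competition-equilibrium binding against [3H]CP55940, using rat brain membranes for CB1 and mouse spleen membranes for CB2. Some CB1 runs used membranes pretreated with PMSF. IC50 came from nonlinear regression and Ki was calculated from IC50. Points were run in duplicate, with values from single experiments.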

[4] = molecular target: Cannabinoid receptor 1 (Rattus norvegicus, UniProt P20272); assay: Displacement of [3H]CP-55940 from rat brain CB1 receptor
Sequence of Cannabinoid receptor 1 (P20272 whole entry): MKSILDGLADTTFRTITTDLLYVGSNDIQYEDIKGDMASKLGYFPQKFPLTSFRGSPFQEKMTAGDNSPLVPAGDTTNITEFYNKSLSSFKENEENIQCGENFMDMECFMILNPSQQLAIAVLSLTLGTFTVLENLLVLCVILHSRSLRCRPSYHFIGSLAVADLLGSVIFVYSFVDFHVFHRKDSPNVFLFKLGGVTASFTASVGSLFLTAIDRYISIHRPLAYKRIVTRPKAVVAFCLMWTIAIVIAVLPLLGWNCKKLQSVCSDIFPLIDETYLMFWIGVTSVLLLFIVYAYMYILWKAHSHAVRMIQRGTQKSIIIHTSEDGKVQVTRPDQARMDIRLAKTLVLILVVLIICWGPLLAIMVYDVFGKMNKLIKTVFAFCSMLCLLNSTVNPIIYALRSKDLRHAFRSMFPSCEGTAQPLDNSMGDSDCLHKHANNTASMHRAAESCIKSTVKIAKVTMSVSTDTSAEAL
How it was run: as §1

Row | SMILES | hydrolysis [1] [%] | hydrolysis [2] [%] | pKi [3] | pKi [4]
1 | CCCCC/C=C\C/C=C\C/C=C\C/C=C\CCCC(=O)OC(CO)CO | 100 | 74 |  | 
2 | CCCCC/C=C\C/C=C\C/C=C\C/C=C\CCCC(=O)O[C@@H]1[C@H](O)CCC[C@@H]1O | 2 | 2 |  | 
3 | CCCCC/C=C\C/C=C\C/C=C\C/C=C\CCCC(=O)O[C@H]1[C@H](O)CCC[C@@H]1O | 78 | 19 |  | 
4 | CCCCC/C=C\C/C=C\C/C=C\C/C=C\CCCC(=O)OC1C(O)CCCC1O (racemic) | 100 | 1 |  | 
5 | CCCCC/C=C\C/C=C\C/C=C\C/C=C\CCCC(=O)OC1C(=O)CCCC1O (racemic; form 1) [listing 1 of 2 here] |  |  | 6.39 | 
6 | CCCCC/C=C\C/C=C\C/C=C\C/C=C\CCCC(=O)OC1C(=O)CCCC1O (racemic; form 1) [listing 2 of 2 here] | 91 | 48 |  | 
7 | CCCCC/C=C\C/C=C\C/C=C\C/C=C\CCCC(=O)OC1C(=O)CCCC1O (racemic; form 2) | 100 | 8 |  | 
8 | CCCCC/C=C\C/C=C\C/C=C\C/C=C\CCCC(=O)OC1C(O)CCCC1O (single isomer, unassigned; (+)) [listing 1 of 2 here] |  |  | 6.43 | 6.44
9 | CCCCC/C=C\C/C=C\C/C=C\C/C=C\CCCC(=O)OC1C(O)CCCC1O (single isomer, unassigned; (+)) [listing 2 of 2 here] | 88 | 10 |  | 
10 | CCCCC/C=C\C/C=C\C/C=C\C/C=C\CCCC(=O)OC1C(O)CCCC1O (single isomer, unassigned; (-)) [listing 1 of 2 here] |  |  | 5.92 | 6.11
11 | CCCCC/C=C\C/C=C\C/C=C\C/C=C\CCCC(=O)OC1C(O)CCCC1O (single isomer, unassigned; (-)) [listing 2 of 2 here] | 88 | 13 |  | 

Source: ChEMBL document CHEMBL1140454, “Conformationally constrained analogues of 2-arachidonoylglycerol” (Bioorg Med Chem Lett, 2007)
